{"source": "ChEMBL document CHEMBL4145607", "about": "“Tamarixetin Exhibits Anti-inflammatory Activity and Prevents Bacterial Sepsis by Increasing IL-10 Production” (J Nat Prod, 2018)", "key": {"[1]": {"test_system": "BMDC", "experiment": "Inhibition of Escherichia coli DH5alpha infection-induced immune response in C57BL/6 mouse BMDC assessed as reduction in TNFalpha secretion at 25 uM pretreated for 30 mins followed by Escherichia coli DH5alpha infection for 6 hrs by ELISA", "type": "functional, cell-based", "in_short": "(§1)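 C57BL/6 BMDCs received 25 μM compound and E. coli DH5α, 3 × 10^6 CFU·mL−1. Schedules were: compound 30 min before a 6 h infection; co-addition for 6 h; or compound for 30, 60, 90 or 120 min plus 6 h infection. Supernatant TNF-α, IL-6, IL-10 and IL-12p70 were measured by ELISA. At least three experiments in triplicate.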"}, "[2]": {"target": "T1, Toll-like receptor 4 (Mus musculus) (UniProt Q9QUK6)", "T1 sequence (whole entry)": "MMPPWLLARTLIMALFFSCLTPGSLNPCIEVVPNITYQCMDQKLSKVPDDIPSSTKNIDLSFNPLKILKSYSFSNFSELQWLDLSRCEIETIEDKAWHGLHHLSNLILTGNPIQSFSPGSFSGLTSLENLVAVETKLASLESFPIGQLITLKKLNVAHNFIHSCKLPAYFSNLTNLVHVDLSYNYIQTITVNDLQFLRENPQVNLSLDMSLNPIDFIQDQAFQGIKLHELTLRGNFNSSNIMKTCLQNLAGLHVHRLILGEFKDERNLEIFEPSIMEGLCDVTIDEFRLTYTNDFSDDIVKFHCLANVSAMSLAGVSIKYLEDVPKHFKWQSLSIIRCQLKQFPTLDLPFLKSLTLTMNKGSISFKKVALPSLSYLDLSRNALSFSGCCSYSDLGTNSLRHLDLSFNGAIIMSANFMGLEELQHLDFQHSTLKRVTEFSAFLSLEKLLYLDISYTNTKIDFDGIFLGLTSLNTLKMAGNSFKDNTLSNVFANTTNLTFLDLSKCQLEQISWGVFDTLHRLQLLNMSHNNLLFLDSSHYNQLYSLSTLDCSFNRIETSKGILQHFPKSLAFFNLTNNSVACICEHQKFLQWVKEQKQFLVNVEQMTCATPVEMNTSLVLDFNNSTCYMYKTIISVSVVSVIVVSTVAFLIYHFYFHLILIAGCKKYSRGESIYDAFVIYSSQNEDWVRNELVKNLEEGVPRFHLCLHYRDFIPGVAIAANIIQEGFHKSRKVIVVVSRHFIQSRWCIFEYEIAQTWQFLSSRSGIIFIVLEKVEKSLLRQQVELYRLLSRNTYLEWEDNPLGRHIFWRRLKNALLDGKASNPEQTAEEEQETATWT", "experiment": "Inhibition of LPS-induced TLR4 activation in C57BL/6 mouse BMDC assessed as reduction in Akt phosphorylation at 25 uM pretreated for 30 mins followed by LPS-challenge measured after 15 to 90 mins by Western blot analysis", "type": "cell-based", "in_short": "(§2)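 BMDCs were pretreated 30 min with 25 μM compound, then stimulated with LPS 50 ng·mL−1 for the indicated times. Lysates (25 μg protein) were run on 10% SDS-PAGE and immunoblotted for phospho/total ERK, JNK, p38 and Akt, plus COX-2, IκBα and α-tubulin, with ECL detection. Representative of three experiments.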"}, "[3]": {"test_system": "BMDC", "experiment": "Increase in microRNA187 expression in LPS-induced C57BL/6 mouse BMDC at 25 uM pretreated for 30 mins followed by LPS-challenge measured after 6 hrs by qRT-PCR analysis", "type": "functional, cell-based", "in_short": "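Total RNA was extracted from BMDCs with TRIzol and reverse transcribed. miR-146a, miR-155 and miR-187 were quantified by real-time qPCR with gene-specific primers.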"}, "[4]": {"test_system": "BMDC", "experiment": "Inhibition of Escherichia coli DH5alpha infection-induced immune response in C57BL/6 mouse BMDC assessed as reduction in IL-12p70 secretion at 25 uM pretreated for 30 mins followed by Escherichia coli DH5alpha infection for 6 hrs by ELISA", "type": "functional, cell-based", "in_short": "as §1"}, "[5]": {"test_system": "Mus musculus", "experiment": "Antiinflammatory activity in Balb/c mouse model of LPS-induced endotoxemia assessed as reduction in serum blood urea nitrogen level at 1 mg/kg, ip pretreated for 1 hr followed by LPS-challenge measured after 12 hrs by ELISA", "type": "functional, organism-based", "in_short": "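In BALB/c mice, 1 mg·kg−1 i.p. was given 1 h before LPS 10 mg·kg−1 i.p. After 12 h, serum AST, ALT and BUN were measured by ELISA. Means ± SEM.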"}, "[6]": {"test_system": "Mus musculus", "experiment": "Antiseptic activity in Balb/c mouse model of Escherichia coli K1 infection-induced sepsis assessed as increase in serum IL10 level at 1 mg/kg, ip pretreated for 1 hr followed by Escherichia coli K1 infection measured after 2 hrs by ELISA", "type": "functional, organism-based", "in_short": "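BALB/c mice received 1 mg·kg−1 i.p. 1 h before i.p. E. coli K1 RS218, 1 × 10^6 CFU per mouse. Serum was collected at 2 h, and TNF-α, IL-6 and IL-10 were quantified by sandwich ELISA. Means ± SEM.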"}, "[7]": {"test_system": "BMDC", "experiment": "Inhibition of Escherichia coli DH5alpha infection-induced immune response in C57BL/6 mouse BMDC assessed as reduction in IL-6 secretion at 25 uM pretreated for 30 mins followed by Escherichia coli DH5alpha infection for 6 hrs by ELISA", "type": "functional, cell-based", "in_short": "as §1"}, "[8]": {"test_system": "Mus musculus", "experiment": "Antiinflammatory activity in Balb/c mouse model of LPS-induced endotoxemia assessed as increase in survival rate at 1 mg/kg, ip pretreated for 1 hr followed by LPS-challenge measured over 72 hrs relative to control", "type": "functional", "in_short": "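Female-unspecified BALB/c mice given compound i.p. 1 h before i.p. LPS (20 mg·kg−1); survival followed over 72 h.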"}, "[9]": {"target": "T1, Toll-like receptor 4 (Mus musculus)", "experiment": "Inhibition of LPS-induced TLR4 activation in C57BL/6 mouse BMDC assessed as reduction in ERK phosphorylation at 25 uM pretreated for 30 mins followed by LPS-challenge measured after 15 to 90 mins by Western blot analysis", "type": "cell-based", "in_short": "as §2"}}, "note": "The source made the active and inactive calls. The calls are words filed in the database; no cut-off is given here.", "data": [{"smiles": "COc1ccc(-c2oc3cc(O)cc(O)c3c(=O)c2O)cc1O", "note": "[TAMARIXETIN]", "values": [{"measurement": "inhibition", "setting": "[1]", "result": "Active"}, {"measurement": "inhibition", "setting": "[2]", "result": "Active"}, {"measurement": "Activity", "setting": "[3]", "result": "Active"}, {"measurement": "inhibition", "setting": "[4]", "result": "Active"}, {"measurement": "Activity", "setting": "[5]", "result": "Active"}, {"measurement": "Activity", "setting": "[6]", "result": "Active"}, {"measurement": "inhibition", "setting": "[7]", "result": "Active"}, {"measurement": "Activity", "setting": "[8]", "result": 80, "unit": "%"}, {"measurement": "inhibition", "setting": "[9]", "result": "inactive"}]}]}
